In publication PMC4074512 (European journal of pharmacology, 2014):
Converted amounts (≈) assume the structure as drawn. Where two headings read alike, the source gives them in different places.

How the values were obtained:
Caco-2 monolayers = settings: pH from 5.5 to 7.4, ref Zhang et al., 2013; cited from earlier work
ABCB1 transporter (PGP1) = ABCB1 transporter (PGP1) (Homo sapiens, UniProt P08183); assay type: cell-based; settings: PGP1 overexpressing MDCKII cells, even at 200 μM
MDCKII monolayers = assay type: in vitro ADME, Canine; settings: MDCKII monolayers; for Efflux ratio after EDTA treatment compared to non-EDTA treatment groups: all test groups; for Papp (a–b) / Papp (b-a): without EDTA treatment
Method in brief: (§1)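 MDCKII cells seeded at 2.0 × 10^5 per polycarbonate insert (1.12 cm2, 0.4 μm) and grown 7 days; monolayers used only if TEER > 200 Ωcm2. Flux run in both directions per the Caco-2 protocol: HBSS/25 mM HEPES pH 7.4, 37°C, 2 h, serial sampling. Optional pretreatment: 5 μM EDTA in Ca/Mg-free HBSS, both sides, 5 min at 37°C, then washed. Compound by HPLC-UV, lucifer yellow by fluorescence (485/535 nm); n = 3.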

[1] = assay type: in vitro ADME, Canine; settings: dog, MDCK
Method in brief: as §1

[2] = Bidirectional flux of EFdA in Caco-2 cell monolayers; assay type: in vitro ADME; settings: human, Caco-2, pH 7.4
Method in brief: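 Caco-2 cells seeded at 2.0 × 10^5 per polycarbonate insert (1.12 cm2, 0.4 μm) and differentiated 21 days. Monolayers were washed and pre-incubated 20 min at 37°C in HBSS, then TEER was read. Donor (apical or basolateral) held 25, 100 or 400 μM compound in HBSS/25 mM HEPES pH 7.4; 2 h at 37°C with shaking, sampled 0–120 min. HPLC-UV at 260 nm. Papp = (dQ/dt)/(A×C0); efflux ratio = Papp(b-a)/Papp(a-b); n = 3.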

[3] = ref Zhang et al., 2013, cited from earlier work
[4] = test system: human ectocervical tissues; settings: three separate human ectocervical tissues; ref Zhang et al., 2013; cited from earlier work
[5] = ref Zhang et al., 2013; cited from earlier work
MDCKII cells [6] = experiment: Calcein-AM uptake assay in MDCKII cells; assay type: cell-based, Canine; settings: MDCKII cells without PGP1 expression, calcein-AM 1 μM
MDCKII cells [7] = experiment: In vitro cytotoxicity, MTT assay, MDCKII cells; assay type: cell-based, Canine; settings: 48 h, n = 8, mean ± SD
Method in brief: (§2)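 Parental and PGP1-overexpressing MDCKII cells seeded at 5 × 10^3 per well, incubated 24 h at 37°C/5% CO2, then exposed 48 h to serial concentrations of DMSO-dissolved compound (DMSO ≤1% v/v). MTT (5 mg/ml solution) was added for 4 h at 37°C, formazan dissolved in DMSO, absorbance read at 595 nm; IC50 derived; mean ± SD.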

[8] = test system: PGP1 overexpressing MDCKII cells; experiment: In vitro cytotoxicity, MTT assay, PGP1 overexpressing MDCKII cells; assay type: cell-based, Canine; settings: 48 h, n = 8, mean ± SD
Method in brief: as §2

Chain of ABCB1 transporter (PGP1) (P08183 whole entry): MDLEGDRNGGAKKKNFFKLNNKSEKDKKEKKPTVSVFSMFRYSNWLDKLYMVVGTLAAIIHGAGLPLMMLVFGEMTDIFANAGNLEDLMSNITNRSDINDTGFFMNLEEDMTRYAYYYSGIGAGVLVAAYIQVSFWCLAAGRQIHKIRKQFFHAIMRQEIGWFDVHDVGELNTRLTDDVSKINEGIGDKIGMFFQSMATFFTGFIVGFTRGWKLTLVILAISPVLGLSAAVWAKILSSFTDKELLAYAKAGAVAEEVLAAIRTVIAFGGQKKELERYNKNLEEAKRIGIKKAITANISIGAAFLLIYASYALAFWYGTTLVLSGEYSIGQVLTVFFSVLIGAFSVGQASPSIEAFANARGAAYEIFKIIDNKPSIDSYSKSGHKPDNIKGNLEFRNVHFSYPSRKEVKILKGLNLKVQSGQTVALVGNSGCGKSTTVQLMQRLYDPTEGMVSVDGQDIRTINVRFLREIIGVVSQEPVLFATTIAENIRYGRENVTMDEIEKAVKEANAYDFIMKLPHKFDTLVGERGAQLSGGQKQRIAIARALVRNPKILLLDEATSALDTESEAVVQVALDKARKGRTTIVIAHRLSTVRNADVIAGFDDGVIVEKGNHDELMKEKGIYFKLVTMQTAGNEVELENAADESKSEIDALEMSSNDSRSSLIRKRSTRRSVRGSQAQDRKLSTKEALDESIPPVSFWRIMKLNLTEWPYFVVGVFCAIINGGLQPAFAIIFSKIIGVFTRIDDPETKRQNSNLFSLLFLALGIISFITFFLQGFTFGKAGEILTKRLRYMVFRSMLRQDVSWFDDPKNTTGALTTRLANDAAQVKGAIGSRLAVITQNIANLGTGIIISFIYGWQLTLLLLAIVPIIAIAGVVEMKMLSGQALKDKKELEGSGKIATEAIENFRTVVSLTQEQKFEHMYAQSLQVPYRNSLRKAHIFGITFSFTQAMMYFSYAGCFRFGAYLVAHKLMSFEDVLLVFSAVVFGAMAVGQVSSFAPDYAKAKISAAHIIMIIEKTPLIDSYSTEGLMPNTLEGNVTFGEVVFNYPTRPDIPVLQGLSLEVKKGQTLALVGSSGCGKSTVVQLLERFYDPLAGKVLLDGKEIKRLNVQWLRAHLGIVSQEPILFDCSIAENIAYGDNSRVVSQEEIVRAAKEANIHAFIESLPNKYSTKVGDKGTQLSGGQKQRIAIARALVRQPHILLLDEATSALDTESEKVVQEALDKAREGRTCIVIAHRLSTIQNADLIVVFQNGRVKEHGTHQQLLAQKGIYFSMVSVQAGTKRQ

Compound: C#C[C@]1(CO)O[C@@H](n2cnc3c(N)nc(F)nc32)C[C@@H]1O [EFdA, 4′-ethynyl-2-fluoro-2′-deoxyadenosine]
- pH dependence of transport (Caco-2 monolayers): independent of pH
- PGP1 inhibitory effect (ABCB1 transporter (PGP1)): lack of observed PGP1 inhibitory effect
- Efflux ratio after EDTA treatment compared to non-EDTA treatment groups (MDCKII monolayers): higher
- Papp A→B [1]: < 1 ×10⁻⁶ cm/s
- efflux ratio [1]: ~1
- efflux ratio at 2 h [2]: > 2
- efflux ratio at 2 h, 100 μM [2]: 5.7
- efflux ratio at 2 h, 400 μM [2]: 2.5
- Change in solubility ([3]; pH from 6 to 9): no obvious change
- Solubility in water [3]: 1000 µg/mL (≈ 3.41 mM)
- Papp [4]: < 1 ×10⁻⁶ cm/s
- Log Po/w [5]: −1.2

Compound: C=C[C@H]1C[N@@]2CC[C@H]1C[C@@H]2[C@@H](O)c1ccnc2ccc(OC)cc12 [Quinidine]
- PGP1 inhibitory response (calcein fluorescence) (MDCKII cells [6]): no obvious PGP1 inhibitory response

Compound: Ivermectin
- IC50 (MDCKII cells [7]): 20 ± 2.91 µM
- IC50 [8]: 12.2 ± 0.87 µM
- PGP1 inhibitory response (calcein fluorescence) (MDCKII cells [6]): no obvious PGP1 inhibitory response

Compound: Lucifer yellow [LY]
- Efflux ratio after EDTA treatment compared to non-EDTA treatment groups (MDCKII monolayers): higher
- Papp (a–b) (MDCKII monolayers; 25 μM): 3.76 ± 0.12 × 10^−7cm/s
- Papp (b-a) (MDCKII monolayers; 25 μM): 4.14 ± 0.40 × 10^−7cm/s
- Papp (a–b) (MDCKII monolayers; 100 μM): 1.70 ± 0.06 × 10^−7cm/s
- Papp (b-a) (MDCKII monolayers; 100 μM): 2.05 ± 0.12 × 10^−7cm/s
- Papp (a–b) (MDCKII monolayers; 400 μM): 1.77 ± 0.31 × 10^−7cm/s
- Papp (b-a) (MDCKII monolayers; 400 μM): 2.07 ± 0.46 × 10^−7cm/s
